Rin1 Abl inh: inhibitors of human Rin1-Abl protein interaction; hit rate 0.4% among 360,000; inhibition, % at 7.35 µM; P00519+Q13671; TR-FRET Rin1/Abl binding, biochemical; in the data active means inhibition above about 5%, passing the limit was not always enough
ALR H2O2 inh: blocks human ALR sulfhydryl oxidase activity; purified ALR, DTT oxidation, H2O2 HRP-luminol luminescence; hit rate 3.8% among 290,000; inhibition, % (test concentration not listed); P55789;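 active means mean replicate inhibition above about 79%, with every replicate also reaching it, limit read from the data; inconclusive means only one of the two criteria met; inactive means mean below limit and not every replicate reaching it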
Target sequence (P55789 whole entry, looked up): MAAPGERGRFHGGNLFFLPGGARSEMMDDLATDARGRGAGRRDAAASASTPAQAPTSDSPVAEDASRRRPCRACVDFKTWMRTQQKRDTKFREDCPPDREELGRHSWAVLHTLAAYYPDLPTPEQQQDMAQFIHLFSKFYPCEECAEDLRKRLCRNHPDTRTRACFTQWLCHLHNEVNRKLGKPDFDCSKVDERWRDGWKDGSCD
SUMO HTRF inh: SUMOylation inhibition | AID 2006 | hit rate 0.36% among 290,000 | inhibition, % at 35 µM | P63279 | HTRF SUMOylation assay, SAE1/SAE2 + UBC9, in vitro; in the data active means inhibition above about 50%, passing the limit was not always enough; inconclusive means no clear call, values can overlap the other calls
Target sequence (P63279 whole entry, looked up): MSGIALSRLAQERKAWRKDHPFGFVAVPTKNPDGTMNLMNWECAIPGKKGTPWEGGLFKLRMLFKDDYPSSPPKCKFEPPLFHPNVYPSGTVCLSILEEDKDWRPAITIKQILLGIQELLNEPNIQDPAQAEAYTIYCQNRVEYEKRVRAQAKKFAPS
UBC13 inh: inhibitors of human UBC13 polyubiquitin chain formation. hit rate 0.47% among 330,000. TR-FRET. inhibition, % at 20 µM. P61088. AID 485273; in the data active means inhibition above about 45%, passing the limit was not always enough; inconclusive means no clear call, values can overlap the other calls
RBBP9 inh: human RBBP9 hydrolase inhibition; hit rate 0.2% among 220,000; O75884; inhibition, % at 7.94 µM; recombinant RBBP9, FP-Rh probe fluorescence polarization;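 active means inhibition above the campaign mean of all tested compounds plus 3 SD, cut at about 14% in these data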
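Assay system: recombinant human RBBP9; Reagent: Serine-hydrolase probe FP-Rh, 375 nM pre-mixing; Doses: 7.94 µM single dose, 0.794% DMSO; Incubation: 30 min then 45 min, 25 °C; Detection: fluorescence polarization (mP), excitation 525 nm, emission 598 nm; Evaluation: percent inhibition from mP, scaled between DMSO and no-protein wells.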
PREPL inhibitor: inhibits the human prolyl oligopeptidase-like enzyme | Q4J6C6 | recombinant PREPL, fluorescence polarization activity-based probe | inhibition, % at 5.96 µM | hit rate 0.68% among 320,000 | AID 2751; in the data active means inhibition above about 43%
Casp3 UBC13 ctr: counter-screen for UBC13 inhibitors: human caspase-3 inhibition | shares compounds with UBC13 inh | inhibition, % at 20 µM | Recombinant caspase-3, Caspase-Glo 3/7 luminescence, 60 min | AID 488856 | hit rate 4% among 1,400;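 active means mean inhibition across replicates above about 26%, limit read from the data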
Target sequence (P42574 whole entry, looked up): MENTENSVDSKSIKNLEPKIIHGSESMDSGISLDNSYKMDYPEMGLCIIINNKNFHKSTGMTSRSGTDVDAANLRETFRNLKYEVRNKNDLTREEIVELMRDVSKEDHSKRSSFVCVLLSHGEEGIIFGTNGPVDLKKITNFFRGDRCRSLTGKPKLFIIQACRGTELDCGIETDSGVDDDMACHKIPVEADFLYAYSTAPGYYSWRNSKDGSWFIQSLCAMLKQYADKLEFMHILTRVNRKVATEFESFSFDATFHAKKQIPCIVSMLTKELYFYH
UBC13 conf: human UBC13 polyubiquitin inhibition, confirmed. shares compounds with UBC13 inh. UBC13 polyubiquitination, TR-FRET, biochemical. inhibition, % at 10 µM. hit rate 68% among 1,400. AID 488859; in the data active means inhibition above about 45%; inconclusive means no clear call, values can overlap the other calls
Each line names hits and unclear results; the compound was inactive in the other large screens (follow-up assays come after a bar, where shown). The list is not random: actives were taken first. Their share in the collection is about 4.3%.

CC12CCC(=O)N1C(C(=O)Nc1ccccc1N1CCCC1)CS2 (centres undefined)	none (no result: ALR H2O2 inh, SUMO HTRF inh, UBC13 inh, RBBP9 inh, PREPL inhibitor)
Cc1ccc(OCC(=O)NC2CCCCCC2)cc1C	none (no result: RBBP9 inh)
OC(CNCC1CCCO1)Cn1c2ccc(Cl)cc2c2cc(Cl)ccc21 (centres undefined)	UBC13 inh 49.2 | Casp3 UBC13 ctr inactive | UBC13 conf 88.7
COc1cc(-c2nc(C(=O)NC3CCN(Cc4ccccc4)CC3)cc3c2[nH]c2ccccc23)cc(OC)c1OC	UBC13 inh 55.8 (no result: RBBP9 inh) | Casp3 UBC13 ctr inactive | UBC13 conf 48.9
Cn1c(=O)oc2cc(S(=O)(=O)Nc3ccc(Cl)cc3)ccc21	none (no result: RBBP9 inh)
COc1ccccc1-c1oc2ccccc2c1C#CC1(N)CCCCC1	UBC13 inh 69.5 (no result: SUMO HTRF inh, RBBP9 inh) | Casp3 UBC13 ctr inactive | UBC13 conf 70.2
O=C(Nc1nc2ccccc2s1)C1CCN(S(=O)(=O)c2cc([N+](=O)[O-])ccc2Cl)CC1	none (no result: ALR H2O2 inh)
C/C(O)=C(/C=NCC(=O)O)C(=O)Nc1nccs1	none
C=CCn1c(-c2ccc(OC)cc2)csc1=Nc1c(C)n(C)n(-c2ccccc2)c1=O	none
CCCCn1c(=O)[nH]c(=O)c2c1nc(-c1ccc(C#N)cc1)n2C1CCCC1	UBC13 inh 78 | Casp3 UBC13 ctr inactive | UBC13 conf 68
CCC1CCCCN1CCCNC(=O)C1CCN(c2nnc(-n3cccc3)s2)CC1 (centres undefined)	none (no result: SUMO HTRF inh, RBBP9 inh)
CCOc1cc2c(C#N)c(N3CCNCC3)nc(N)c2c(N)n1	SUMO HTRF inh 87, UBC13 inh 63 (no result: ALR H2O2 inh) | Casp3 UBC13 ctr inactive | UBC13 conf 105
CSc1ccc(-c2nc(CSCC(=O)NCCCN3CCOCC3)c(C)o2)cc1	none (no result: ALR H2O2 inh)
COc1ccc(NC(=O)CSc2nnc(C)n2Cc2ccccc2)cc1	none
Cc1ccc(NC(=O)CS(=O)CC(=O)NCCCc2ccccc2)cc1Cl (centres undefined)	UBC13 inh 64.9 | Casp3 UBC13 ctr inactive | UBC13 conf 73.3
CCCCN(C)Cc1cc(=O)oc2cc3c(cc12)CCCC3	none
Cn1c(=O)c2c(ncn2Cc2cccc(Cl)c2)n(C)c1=O	UBC13 inh 74.3 (no result: ALR H2O2 inh) | Casp3 UBC13 ctr inactive | UBC13 conf 74.9
CC(C)CC(=O)Nc1cccc(C(C)O)c1 (centres undefined)	none (no result: Rin1 Abl inh)
CCOC(=O)CCCCCC(=O)Nc1ccc2c(c1)C(=O)N([C@@H](C)CO)C[C@H](C)[C@H](CN(C)C(=O)Nc1ccc(C(F)(F)F)cc1)OCCCC[C@H](C)O2	none (no result: ALR H2O2 inh, SUMO HTRF inh, UBC13 inh, RBBP9 inh, PREPL inhibitor)
CC[C@@H](C)[C@H](CNC)NC[C@@H](Cc1cccc2ccccc12)NCCc1cccc(C(F)(F)F)c1	UBC13 inh 59.9 (no result: ALR H2O2 inh, RBBP9 inh) | Casp3 UBC13 ctr inactive | UBC13 conf 100.4
COC(=O)c1c(-c2ccc(SC)cc2)sc2ccc(OC)cc12	UBC13 inh 50 (no result: SUMO HTRF inh, RBBP9 inh) | Casp3 UBC13 ctr inactive | UBC13 conf inconclusive
COc1ccccc1C(=O)N/C(=N/c1nc(C)cc(C)n1)Nc1ccccc1	none (no result: ALR H2O2 inh)
CCN1C(=O)c2cccc3c(NC(=O)c4ccc(S(=O)(=O)N5CCOCC5)cc4)ccc1c23	UBC13 inh 69.7 | Casp3 UBC13 ctr inactive | UBC13 conf 83.1
COCCNC(=S)N=Nc1c(O)[nH]c2c(C)cc(C)cc12	UBC13 inh 87 | Casp3 UBC13 ctr inactive | UBC13 conf 102
COc1ccc(CCN(C)C(=O)c2ccc(COc3ccccc3)o2)cc1OC	UBC13 inh 46.0 (no result: RBBP9 inh) | Casp3 UBC13 ctr inactive | UBC13 conf 82.1
COc1ccc(NC(=O)CN(C)C(=O)c2ccc3[nH]c4c(c3c2)CC(C)CC4)cc1 (centres undefined)	none (no result: SUMO HTRF inh, RBBP9 inh)
CC(C)C[C@H](NC(=O)c1nc[nH]c1C(=O)N[C@@H](CCCCN)C(=O)OC(C)(C)C)C(=O)OC(C)(C)C	UBC13 inh 53 (no result: SUMO HTRF inh, RBBP9 inh) | Casp3 UBC13 ctr inactive | UBC13 conf 53
O=C(CSc1ccc2c(c1)OCCO2)N1CCN(c2ccccc2)CC1	none (no result: SUMO HTRF inh, RBBP9 inh)
COc1ccc(S(=O)(=O)Nc2cc3c4c(c2)CC(=O)N4CCC3)cc1OC	none (no result: ALR H2O2 inh, SUMO HTRF inh, UBC13 inh, RBBP9 inh, PREPL inhibitor)
COc1c(C)cc(Br)cc1C(=O)NC(=S)NCc1ccco1	none (no result: RBBP9 inh)
O=C(COC(=O)Cc1ccc(Cl)cc1Cl)Nc1ccccc1OC(F)F	none
C#CCOCCOCCOCCNc1nc(N2CCN(C(=O)[C@H]([C@@H](C)CC)n3cc([C@@H](N)CC(C)C)nn3)CC2)nc(N2CCN(C(=O)[C@H](Cc3ccc(O)cc3)n3cc([C@@H](N)C(C)CC)nn3)CC2)n1 (some centres undefined)	UBC13 inh 57 | Casp3 UBC13 ctr inactive | UBC13 conf 51
O=C(CCCn1c(=S)[nH]c2ccc(Br)cc2c1=O)N1CCN(c2ccccn2)CC1	ALR H2O2 inh 92, UBC13 inh 45 | Casp3 UBC13 ctr inactive | UBC13 conf inactive
O=C(NC1CC1)c1ccc2snnc2c1	none (no result: ALR H2O2 inh)
COc1ccc(CN(C)Cc2c(O)ccc3ccccc23)cc1	none (no result: RBBP9 inh)
CN1CCN(C(=O)CCN2C(=O)/C(=C/c3ccccc3Cl)SC2=S)CC1	UBC13 inh 69 | Casp3 UBC13 ctr inactive | UBC13 conf 87
C#CCOC(=O)Nc1cc(C)n(-c2ccccc2)n1	none
Cc1cc(Nc2ccccc2)nc(NCc2ccccc2)n1	UBC13 inh 46 | Casp3 UBC13 ctr inactive | UBC13 conf 50
C=C(C)C(=O)N1CCN(C(=O)C(=C)C)c2ccccc21	none (no result: ALR H2O2 inh, SUMO HTRF inh, UBC13 inh, RBBP9 inh, PREPL inhibitor)
NCCCC[C@@H](C(=O)N1CCNCC1)n1cc(CN)nn1	UBC13 inh 60 (no result: SUMO HTRF inh, RBBP9 inh) | Casp3 UBC13 ctr inactive | UBC13 conf 47
COc1ccc(C[C@H]2CN3C(=NC[C@@H]3C(C)C)N2CCNC(=O)c2ccc(C)c(Br)c2)cc1	UBC13 inh 60.5 | Casp3 UBC13 ctr inactive | UBC13 conf inactive
Cc1ccc2nc(C)c3c(c2c1)SCC3	none
CC(=O)N1CCC(N(CCN2CCOCC2)C(=S)Nc2c(C)cccc2C)CC1	none
CC(C)OCCCNc1nc2c(-c3ccccc3)nnn2c2ccccc12	UBC13 inh 46.5 (no result: Rin1 Abl inh, ALR H2O2 inh) | Casp3 UBC13 ctr inactive | UBC13 conf inactive
C#CCOCCOCCOCCNc1nc(N2CCN(C(=O)C([C@@H](C)O)n3cc([C@@H](N)CCCCN)nn3)CC2)nc(N2CCN(C(=O)[C@H](CCCCN)n3cc([C@@H](N)CC(N)=O)nn3)CC2)n1 (some centres undefined)	UBC13 inh 103 (no result: SUMO HTRF inh, RBBP9 inh) | Casp3 UBC13 ctr inactive | UBC13 conf 106
Cc1nn2c(nc(N3CCOCC3)c3ccccc32)c1C=C(C#N)C#N	UBC13 inh 47 | Casp3 UBC13 ctr inactive | UBC13 conf 46
Cn1ccnc1SCC(=O)Nc1cccc([N+](=O)[O-])c1	none
O=C(O)c1cnn2c(-c3ccccc3)ccnc12	none (no result: RBBP9 inh)
COC(=O)c1c(-c2cc(OC)cc(OC)c2)sc2ccc(OC)cc12	none (no result: ALR H2O2 inh, SUMO HTRF inh, RBBP9 inh)
CC(=O)n1cc([C@@H]2C=C(C(=O)NCc3ccccc3)O[C@H](OCc3ccc(CO)cc3)C2)c2ccccc21	none (no result: ALR H2O2 inh, RBBP9 inh)
